Laboratory results as given in ChEMBL document CHEMBL5678815 (Clin Cancer Res, 2017).
Activity calls are given as the source filed them. The calls are words filed in the database; no cut-off is given here.

Columns and labels:
[1] = test system: Splenocyte; assay: In vivo inhibition of BCR signaling in female […] mouse assessed as CD69 expression at 2.9 mg/kg, po administered and measured after stimulation with anti-IgM for 18 h by flow cytometry analysis; type: functional, organism-based
Outline: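 Female C57BL/6 mice (5/group/dose) were gavaged orally with vehicle or drug at 0.1–30 mg/kg, and spleens were harvested after 3 h. Splenocytes were stimulated with anti-IgM at 10μg/mL for 18 h at 37°C in 5% CO2, then Fc-blocked and stained for CD19 and CD69, with 7-AAD marking dead cells. CD69 on CD19+ B-cells was read by flow cytometry, acquiring >5,000 gated CD19+ cells.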

[2] = In vivo inhibition of BCR signaling in female […] mouse assessed as B-cell function at 25 mg/kg, po administered for 24 hrs and measured after stimulation with anti-IgM for 18 h by flow cytometry analysis relative to control; type: functional, Splenocyte; set-up: scale not given: the % may be the effect or the level left
Outline: (§1)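 Female C57BL/6 mice (5/group) received vehicle or 25 mg/kg drug by oral gavage at time zero, with spleens taken at time points from 3 to 24 h. Splenocytes were stimulated ex vivo with goat anti-mouse IgM at 10μg/mL for 18 h at 37°C in 5% CO2, then Fc-blocked and stained for CD19 plus CD69, CD86 or phospho-S6(S235/236), with 7-AAD to exclude dead cells. Read-out was flow cytometry on >5,000 gated CD19+ cells, compared with vehicle.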

[3] = test system: Splenocyte; assay: In vivo inhibition of BCR signaling in female […] mouse assessed as change in CD86 expression at 25 mg/kg, po administered and measured after stimulation with anti-IgM for 18 h by flow cytometry analysis; type: functional, organism-based; outline: as §1
[4] = test system: Splenocyte; assay: In vivo inhibition of BCR signaling in female […] mouse assessed as change in phospho-S6 expression at 25 mg/kg, po administered and measured after stimulation with anti-IgM for 18 h by flow cytometry analysis; type: functional, organism-based; outline: as §1

With `C=CC(=O)N1CCC[C@@H](n2nc(-c3ccc(Oc4ccccc4)cc3)c3c(N)ncnc32)C1` [IBRUTINIB] the Activity [1] was “Active”, the Activity [2] was ~70% and the Activity [3] was “Active”. The Activity [4] was “Active”.
